What all share (type): functional
One test deals with KM12. Kind of test: Growth inhibition of human KM12 cells incubated for 48 hrs by sulforhodamine B assay. The following applies: KM12, 48 h; for CC50: read-out: LC50 (the source's name). Summed up:
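Five-dose NCI SRB assay at 100, 10, 1.0, 0.1 and 0.01 μM for 48 h at 37 °C, 5% CO2. Medium was RPMI-1640 with 5% FBS and 2 mM glutamine. Time-zero plates were TCA-fixed at compound addition, A515 read after SRB staining. GI50 was solved from [(Ti−Tz)/(C−Tz)]×100 = 50. Values beyond the tested range are given as > or <.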
In general terms: The SRB assay estimates cell density from bound dye.

The test system of another test is NCI-H226. Put plainly: Growth inhibition of human NCI-H226 cells incubated for 48 hrs by sulforhodamine B assay. Conditions: NCI-H226, 48 h; for CC50: read-out: LC50 (the source's name). Summed up: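 NCI 60-line screen. Cells in RPMI-1640 with 5% FBS and 2 mM L-glutamine, preincubated 24 h, then time-zero plates TCA-fixed. Compounds from DMSO stocks given at five final concentrations (100, 10, 1.0, 0.1, 0.01 µM) for 48 h at 37 °C, 5% CO2. Cells fixed with 10% TCA, SRB-stained, read at 515 nm. GI50 is the concentration giving 50% lower net protein increase versus control.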

The subject of a further test is Klebsiella pneumoniae. Put plainly: Bactericidal activity against carbapenemase positive Klebsiella pneumoniae BAA 1705 after 24 hrs by resazurin dye based microdilution assay. Conditions: BAA 1705, 24 h.
For test [1], the system named is Staphylococcus aureus. Kind of test: Bactericidal activity against methicillin-resistant Staphylococcus aureus ATCC 43300 after 24 hrs by resazurin dye based microdilution assay. Conditions: ATCC 43300, 24 h. In a few lines: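 3 µL of each dilution with no visible growth was plated onto trypticase agar. Gentamicin as control. Duplicate, replicated at least three times.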
A general note: The colour change of resazurin is a common sign of viable cells or microbes.

Test [2] concerns Staphylococcus aureus. Kind of test: Bactericidal activity against methicillin-sensitive Staphylococcus aureus ATCC 25923 after 24 hrs by resazurin dye based microdilution assay. The following applies: ATCC 25923, 24 h.
Test [3] relates to Staphylococcus aureus. Kind of test: Bactericidal activity against vancomycin-intermediate Staphylococcus aureus after 24 hrs by resazurin dye based microdilution assay.
The next test deals with Escherichia coli. Put plainly: Bactericidal activity against Escherichia coli ATCC 25922 after 24 hrs by resazurin dye based microdilution assay. The following applies: ATCC 25922, 24 h.

In brackets after ≈: the same amount, converted by molar mass.

For orientation: GI50 means the concentration giving 50% growth inhibition. A higher GI50 goes with lower sensitivity of the cells. One may read the MBC as the smallest concentration meeting the test's criterion for killing. A higher MBC goes with less potent killing.

Consider `COc1cccc2c1C(=O)c1c(O)c3c(c(O)c1C2=O)C[C@@](O)(C(=O)CO)C[C@@H]3O[C@H]1C[C@H](N)[C@H](O)[C@H](C)O1` [DOXORUBICIN], for which growth with KM12 was halved (GI50) at 270 nM. Further, in the test on NCI-H226, growth was halved (GI50) at 50 nM and the CC50 turned out to be 6400 nM.

On to `COc1ccc(C2=NN(C=O)C(c3cccc(Nc4ccnc5cc(Cl)ccc45)c3)C2)cc1` (stereo not drawn), for which the GI50 in the test with KM12 was 2180 nM; with NCI-H226 it was 3130 nM. Further, the CC50 with KM12 and with NCI-H226 was > 100000 nM throughout.

With `COc1ccc(C(=O)/C=C/c2cccc(Nc3ccnc4cc(Cl)ccc34)c2)cc1`, in the test with KM12, the GI50 turned out to be 2450 nM and the CC50 was > 100000 nM. Besides, in the test with NCI-H226, it took 1780 nM to inhibit growth by half (GI50) and the CC50 was > 100000 nM.

For the compound `O=Cc1cccc(Nc2ccnc3cc(Cl)ccc23)c1`, the MBC in the test with Klebsiella pneumoniae is > 1000 µg/mL; against Staphylococcus aureus [1] it was > 1000 µg/mL; in the test with Staphylococcus aureus [2] it was 500 µg/mL (≈ 1770 µM); with Staphylococcus aureus [3], 500 µg/mL (≈ 1770 µM); against Escherichia coli it was 500 µg/mL (≈ 1770 µM).

For the compound `O=CN1N=C(c2ccc(Cl)cc2)CC1c1cccc(Nc2ccnc3cc(Cl)ccc23)c1` (stereo not drawn), the GI50 was 1220 nM in the test on KM12 and 1870 nM in the test with NCI-H226. Moreover, the CC50 in the test with KM12 and in the test on NCI-H226 was > 100000 nM in each case.

With `COc1cc(C(=O)/C=C/c2cccc(Nc3ccnc4cc(Cl)ccc34)c2)cc(OC)c1OC`, the values for the GI50 in the test on KM12 and in the test with NCI-H226 were 440 nM and 1270 nM, respectively. For the same compound, the CC50 in the test with NCI-H226 came to 6850 nM.

The values are drawn from ChEMBL document CHEMBL4038284, “Synthesis of novel quinoline-based 4,5-dihydro-1H-pyrazoles as potential anticancer, antifungal, antibacterial and antiprotozoal agents” (Eur J Med Chem, 2017).
